For ten compounds, IC50 and Ki results are on record in ChEMBL document CHEMBL1126113, “Para-substituted Phe3 deltorphin analogues: enhanced selectivity of halogenated derivatives for delta opioid receptor sites” (J Med Chem, 1992).

The species named for assay [1] is Cavia porcellus. Description: Concentration required to inhibit electrically induced twitch by 50% in guinea pig ileum(GPI). In kind it is functional.
For assay [2], the target named is Delta-type opioid receptor (Rattus norvegicus, UniProt P33533). Description: Binding affinity against opioid receptor delta in rats by displacing [3H]DPDPE.
Chain of Delta-type opioid receptor (P33533 whole entry): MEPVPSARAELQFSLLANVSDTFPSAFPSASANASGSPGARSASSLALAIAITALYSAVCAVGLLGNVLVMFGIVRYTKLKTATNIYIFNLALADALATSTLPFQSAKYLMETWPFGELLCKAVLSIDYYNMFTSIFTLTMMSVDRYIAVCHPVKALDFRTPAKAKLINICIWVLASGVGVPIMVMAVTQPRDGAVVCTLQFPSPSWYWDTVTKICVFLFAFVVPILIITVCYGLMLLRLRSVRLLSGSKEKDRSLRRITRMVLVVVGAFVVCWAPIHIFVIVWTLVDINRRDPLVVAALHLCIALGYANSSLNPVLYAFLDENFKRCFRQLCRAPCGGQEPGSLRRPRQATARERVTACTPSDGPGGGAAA
In assay [3] the target is Mu-type opioid receptor (Rattus norvegicus, UniProt P33535). Description: Binding affinity against opioid receptor mu in rats by displacing [3H]-DAGO.
Chain of Mu-type opioid receptor (P33535 whole entry): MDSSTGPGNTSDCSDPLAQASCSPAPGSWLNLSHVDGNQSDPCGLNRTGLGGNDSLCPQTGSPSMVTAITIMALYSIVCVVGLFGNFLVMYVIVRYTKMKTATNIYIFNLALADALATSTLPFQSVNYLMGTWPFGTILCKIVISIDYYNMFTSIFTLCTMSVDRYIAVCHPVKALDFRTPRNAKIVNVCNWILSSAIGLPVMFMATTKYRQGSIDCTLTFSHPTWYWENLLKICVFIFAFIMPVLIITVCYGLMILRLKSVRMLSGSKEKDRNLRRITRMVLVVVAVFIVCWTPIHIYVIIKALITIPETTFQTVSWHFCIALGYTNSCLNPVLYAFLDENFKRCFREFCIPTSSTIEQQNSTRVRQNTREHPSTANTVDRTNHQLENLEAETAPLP
Assay [4] is filed under the species Mus musculus. Description: Concentration required to inhibit electrically induced twitch by 50% in mouse vas deferens(MVD). In kind it is functional. An outline of the steps: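 Mouse vas deferens field-stimulated at 0.1 Hz, 1 ms, 40 V; twitch recorded with an isometric transducer. Peptide doses added to the aerated bath, with three to four washes at 10-min intervals between doses. IC50 from log-dose curves, normalized against a dermorphin or morphine standard run on each tissue.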

One may read the IC50 as the point on the concentration scale where inhibition reaches its midpoint. One may read the Ki as the equilibrium dissociation constant of an inhibitor or competing ligand from its target.

Consider `CC(C)[C@H](NC(=O)[C@H](CC(=O)O)NC(=O)[C@H](Cc1ccc([N+](=O)[O-])cc1)NC(=O)[C@@H](C)NC(=O)[C@@H](N)Cc1ccc(O)cc1)C(=O)N[C@H](C(=O)NCC(N)=O)C(C)C`, for which the half-inhibitory concentration (IC50) is above 10 µM in assay [1] and 1200 nM in assay [4]. Further, the figures for the Ki in assay [2] and in assay [3] were 71.8 nM and 2390 nM, respectively.

For `CC(C)[C@H](NC(=O)[C@H](CC(=O)O)NC(=O)[C@H](Cc1ccccc1)NC(=O)[C@@H](C)NC(=O)[C@@H](N)Cc1ccc(O)cc1)C(=O)N[C@H](C(=O)NCC(N)=O)C(C)C` [DELTORPHIN C], the half-maximal inhibitory concentration (IC50) in assay [1] was determined as 0.42 µM; in assay [4], 0.14 nM. Besides, the Ki came to 0.24 nM in assay [2] and 272 nM in assay [3].

Turning to `CC(C)[C@H](NC(=O)[C@H](CC(=O)O)NC(=O)[C@H](Cc1ccc(Cl)cc1)NC(=O)[C@@H](C)NC(=O)[C@@H](N)Cc1ccc(O)cc1)C(=O)N[C@H](C(=O)NCC(N)=O)C(C)C`, the IC50 in assay [1] came to 1.8 µM; in assay [4], 0.16 nM. Besides, the Ki in assay [2] is 1.58 nM; in assay [3] it was 287 nM.

On to `CC(C)[C@H](NC(=O)[C@H](CCC(=O)O)NC(=O)[C@H](Cc1ccccc1)NC(=O)[C@H](C)NC(=O)[C@@H](N)Cc1ccc(O)cc1)C(=O)N[C@H](C(=O)NCC(=O)O)C(C)C` [DELTORPHINE II], for which the IC50 in assay [1] came out at 5.2 µM; in assay [4], 0.75 nM. This compound also yielded a Ki in assay [2] of 0.12 nM.

In the case of `CC(C)[C@H](NC(=O)[C@H](CC(=O)O)NC(=O)[C@H](Cc1ccc(I)cc1)NC(=O)[C@@H](C)NC(=O)[C@@H](N)Cc1ccc(O)cc1)C(=O)N[C@H](C(=O)NCC(N)=O)C(C)C`, the results for the IC50 in assay [1] and in assay [4] were above 10 µM and 17 nM, respectively. In addition, the Ki in assay [2] is 1.62 nM; in assay [3], 1410 nM.

With `CC(C)[C@H](NC(=O)[C@H](CC(=O)O)NC(=O)[C@H](Cc1ccc(F)cc1)NC(=O)[C@@H](C)NC(=O)[C@@H](N)Cc1ccc(O)cc1)C(=O)N[C@H](C(=O)NCC(N)=O)C(C)C`, the results for the IC50 in assay [1] and in assay [4] were 1.1 µM and 3.5 nM, respectively. The values for the Ki in assay [2] and in assay [3] were 0.51 nM and 554 nM, respectively.

Regarding `CC(C)[C@H](NC(=O)[C@H](CC(=O)O)NC(=O)[C@H](Cc1ccc(N)cc1)NC(=O)[C@@H](C)NC(=O)[C@@H](N)Cc1ccc(O)cc1)C(=O)N[C@H](C(=O)NCC(N)=O)C(C)C`, the IC50 in assay [1] is above 10 µM; in assay [4] it was 1100 nM. Also, the results for the Ki in assay [2] and in assay [3] were 33.9 nM and 506 nM, respectively.

As to `CC(C)[C@H](NC(=O)[C@H](CCC(=O)O)NC(=O)[C@H](Cc1ccc([N+](=O)[O-])cc1)NC(=O)[C@@H](C)NC(=O)[C@@H](N)Cc1ccc(O)cc1)C(=O)N[C@H](C(=O)NCC(N)=O)C(C)C`, the IC50 in assay [1] is above 10 µM; in assay [4], 430 nM. In addition, the Ki in assay [2] turned out to be 101 nM; in assay [3] it was 1430 nM.

As for `CC(C)[C@H](NC(=O)[C@H](CCC(=O)O)NC(=O)[C@H](Cc1ccc(N)cc1)NC(=O)[C@@H](C)NC(=O)[C@@H](N)Cc1ccc(O)cc1)C(=O)N[C@H](C(=O)NCC(N)=O)C(C)C`, the half-maximal inhibitory concentration (IC50) in assay [1] is above 10 µM; in assay [4], 300 nM. Also, the Ki in assay [2] worked out at 48.1 nM; in assay [3], 2460 nM.

In the case of `CC(C)[C@H](NC(=O)[C@H](CC(=O)O)NC(=O)[C@H](Cc1ccc(Br)cc1)NC(=O)[C@@H](C)NC(=O)[C@@H](N)Cc1ccc(O)cc1)C(=O)N[C@H](C(=O)NCC(N)=O)C(C)C`, the values for the IC50 in assay [1] and in assay [4] were 7 µM and 1.1 nM, respectively. The Ki in assay [2] is 2.39 nM; in assay [3], 4790 nM.
